In the array DNA melting data of Ke et al. (doi:10.1101/2024.01.08.574731):

Legend:
[1] = folding enthalpy; higher = less favourable; fluorescence melt of hairpins on a sequencing array, two-state fit; conditions: sodium 0.088 M
Summary of the method: (§1)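 Cy3 fluorescence of library hairpins on a sequenced MiSeq flow cell, with annealed Cy3 and quencher oligos, was imaged in 50 mM Na-HEPES pH 8.0, 25 mM NaCl in 2.5 °C steps up to 60 °C. Signals were normalised to pre-quench Cy3 and to control variants. Melting temperature and folding enthalpy came from bootstrapped two-state fits, inverse-variance combined over four replicates. Fitted temperatures were raised by 9.35 °C to match UV melts.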

[2] = melting temperature; fluorescence melt of hairpins on a sequencing array, two-state fit, raised by 9.35 °C to match UV melts; conditions: sodium 0.088 M
Summary of the method: as §1

Row | Sequence | folding enthalpy [1] [kcal/mol] | Tm [2] [°C]
1 | GTATGTGCGAAAGCATAC (((..(((....)))))) | -11.7 | 35
2 | GTATGTGGAAACACACAC ((.((((....)))).)) | -17.1 | 35.2
3 | GTATTACGAAAGTAGTAC (((.(((....))).))) | -28.4 | 41.3
4 | GTATTAGGAAACTAATGC (.(((((....))))).) | -28.2 | 34.2
5 | GTATTCACGAAAGTGTAC (((..(((....)))))) | -9.14 | 25.8
6 | GTATTCCCGAAAGGGTAC (((..(((....)))))) | -8.03 | 32.9
7 | GTATTCCGAAAGGATTAC (((.(((....))).))) | -28.2 | 43.5
8 | GTATTCGGAAACGAACAC ((.((((....)))).)) | -25.9 | 34.3
9 | GTATTCGGAAACGGATAC ((((.((....)).)))) | -33.2 | 45.1
10 | GTATTGCGAAAGCAGTAC (((.(((....))).))) | -26.8 | 51.6
11 | GTATTGGGAAACCAACAC ((.((((....)))).)) | -15 | 31.4
12 | GTATTGGGAAACCAATAC (((((((....))))))) | -43.7 | 53.8
13 | GTATTTGAAAAAATAC ((((((....)))))) | -25.2 | 38.1
14 | GTATTTGCGAAAGCATAC (((..(((....)))))) | -9.06 | 28.7
15 | GTATTTGGAAACAAATAC (((((((....))))))) | -44.3 | 50.5
16 | GTCAAACGAAAGTTCGAC (((.(((....))).))) | -30.7 | 43.1
17 | GTCAACCGAAAGGTAGAC (((.(((....))).))) | -31.6 | 51.5
18 | GTCAACGAAAGTTACGAC ((((((....)))..))) | -16.4 | 34.5
19 | GTCAACGAAAGTTAGAC ((((((....))).))) | -23.5 | 41
20 | GTCAACGAAAGTTGGAC ((((((....))).))) | -13.2 | 39.7
21 | GTCAACGAAAGTTGTGAC ((((((....)))..))) | -10.8 | 33
22 | GTCAACGAAAGTTTGAC ((((((....))).))) | -28.6 | 46.9
23 | GTCAACGAAAGTTTTGAC ((((((....)))..))) | -17.4 | 32.8

Row | Sequence | folding enthalpy [1] [kcal/mol] | Tm [2] [°C]
24 | GTCAACGGAAACGTTAAC ((.((((....)))).)) | -17.6 | 33.7
25 | GTCAAGCGAAAGCTAGAC (((.(((....))).))) | -25.6 | 52.8
26 | GTCAAGCGAAAGCTGAC (((.(((....)))))) | -25.6 | 58.6
27 | GTCAATCGAAAGATCGAC (((.(((....))).))) | -29 | 41.2
28 | GTCAATCGAAAGATGAC (((.(((....)))))) | -25.7 | 45.9
29 | GTCAATGGAAACGTTGAC (((((.(....).))))) | -31.2 | 48.1
30 | GTCACACGAAAGTGGGAC (((.(((....))).))) | -31.9 | 69.1
31 | GTCACAGGAAACTGCGAC (((.(((....))).))) | -28.8 | 46.1
32 | GTCACCCGAAAGGGCGAC (((.(((....))).))) | -35.7 | 58.9
33 | GTCACGCCGAAAGGCGAC (((..(((....)))))) | -6.44 | 32.1
34 | GTCACGCGAAAGCGGAC (((.(((....)))))) | -15.1 | 57
35 | GTCACGGGAAACTGTGGC (.(((.(....).))).) | -31.9 | 44.4
36 | GTCACTGCGAAAGCAGAC (((..(((....)))))) | -7.51 | 28.5
37 | GTCACTGGAAACAGTAAC ((.((((....)))).)) | -15.6 | 31.3
38 | GTCAGAACGAAAGTTGAC (((..(((....)))))) | -21.5 | 36.9
39 | GTCAGAGAAATCTGAC ((((((....)))))) | -37.3 | 51.2
40 | GTCAGCCGAAAGGCGGAC (((.(((....))).))) | -33.1 | 68
41 | GTCAGCGAAAGCTAGAC ((((((....))).))) | -22.8 | 50.7
42 | GTCAGCGAAAGCTCCGAC ((((((....)))..))) | -13.5 | 28.9
43 | GTCAGCGAAAGCTCGGAC ((((((....)))..))) | -12.4 | 37.3
44 | GTCAGCGAAAGCTGCGAC ((((((....)))..))) | -11.8 | 55.2
45 | GTCAGCGAAAGCTTGGAC ((((((....)))..))) | -13.9 | 38.2
46 | GTCAGGAAACTGAC (((((....))))) | -25.6 | 53.6

Row | Sequence | folding enthalpy [1] [kcal/mol] | Tm [2] [°C]
47 | GTCAGGCGAAAGCCAGAC (((.(((....))).))) | -23.4 | 59.8
48 | GTCAGGCGAAAGCCGAC (((.(((....)))))) | -16.5 | 60.6
49 | GTCAGGGGAAACCCCGAC (((.(((....))).))) | -24.8 | 50.2
50 | GTCAGGGGAAACCTTGGC (.((.((....)).)).) | -17.3 | 32.7
51 | GTCATACGAAAGTAGGAC (((.(((....))).))) | -29.3 | 53.9
52 | GTCATAGGAAACCATGAC (((((.(....).))))) | -27.6 | 38.5
53 | GTCATCACGAAAGTGGAC (((..(((....)))))) | -12.7 | 35.3
54 | GTCATCCCGAAAGGGGAC (((..(((....)))))) | -14.1 | 37.8
55 | GTCATCCGAAAGGAGAC (((.(((....)))))) | -20.1 | 45.2
56 | GTCATCGAAAGATCGAC ((((((....))).))) | -22.1 | 35.7
57 | GTCATCGAAAGATGCGAC ((((((....)))..))) | -19.8 | 46.1
58 | GTCATCGGAAACGATGGC (.(((((....))))).) | -28.1 | 56.2
59 | GTCATCGGAAACGGTGAC ((((.((....)).)))) | -38.1 | 55
60 | GTCATGCGAAAGCAGGAC (((.(((....))).))) | -32.2 | 67.7
61 | GTCATGGGAAACCATGAC (((((((....))))))) | -44.5 | 60.7
62 | GTCATTCGAAAGAACGAC (((.(((....))).))) | -31 | 41.1
63 | GTCATTGGAAACAACGAC (((.(((....))).))) | -20.9 | 35.5
64 | GTCATTGGAAACAGTGAC ((((.((....)).)))) | -33.7 | 43.9
65 | GTCCAAGGAAACTTGGAC (((((((....))))))) | -41.8 | 61.6
66 | GTCCAAGGAAACTTGGGC (.(((((....))))).) | -46.6 | 51.1
67 | GTCCACGAAAGTGACGAC ((((((....)))..))) | -20.4 | 43.9
68 | GTCCACGAAAGTGCTGAC ((((((....)))..))) | -14.7 | 33.9
69 | GTCCACGAAAGTGGTGAC ((((((....)))..))) | -9.78 | 38.2

Row | Sequence | folding enthalpy [1] [kcal/mol] | Tm [2] [°C]
70 | GTCCACGAAAGTGTGGAC ((((((....)))..))) | -27.1 | 55.8
71 | GTCCACGGAAACGCAGAC (((..((....))..))) | -21.3 | 29.1
72 | GTCCACGGAAACGCGGAC ((((.((....)).)))) | -45.8 | 53.8
73 | GTCCACGGAAACGTGGGC (.(((((....))))).) | -28.2 | 62.1
74 | GTCCAGGGAAACTTGGAC (((((.(....).))))) | -22.3 | 48.2
75 | GTCCATCGAAAGATCGAC (((.(((....))).))) | -31 | 35.5
76 | GTCCATGAAAATGGAC ((((((....)))))) | -31.7 | 62.4
77 | GTCCATGGAAACGTGGAC (((((.(....).))))) | -48.1 | 52.9
78 | GTCCCACGAAAGTGAGAC (((.(((....))).))) | -30.2 | 49.4
79 | GTCCCAGGAAACTGAGAC (((.(((....))).))) | -28 | 39
80 | GTCCCATCGAAAGATGAC (((..(((....)))))) | -12 | 25.9
81 | GTCCCCACGAAAGTGGAC (((..(((....)))))) | -6.73 | 29.3
82 | GTCCCCGAAAGGGAGGAC ((((((....)))..))) | -17.4 | 49.7
83 | GTCCCCGAAAGGGGCGAC ((((((....)))..))) | -14 | 65.8
84 | GTCCCCGAAAGGGTAGAC ((((((....)))..))) | -16.1 | 40.6
85 | GTCCCCTCGAAAGAGGAC (((..(((....)))))) | -8.53 | 33.6
86 | GTCCCGCGAAAGCGGAC (((.(((....)))))) | -9.81 | 56.3
87 | GTCCCGGGAAACTGGGAC (((((.(....).))))) | -37.2 | 60
88 | GTCCCGGGAAACTGGGGC (.(((.(....).))).) | -41.1 | 48.6
89 | GTCCCTCGAAAGAGAGAC (((.(((....))).))) | -23.3 | 46.2
90 | GTCCCTCGAAAGAGCGAC (((.(((....))).))) | -26.8 | 40.1
91 | GTCCGAACGAAAGTTGAC (((..(((....)))))) | -15.3 | 29.1
